Data on two compounds can be found in ChEMBL document CHEMBL1137720, “New acyclic nucleosides analogues as potential analgesic, anti-inflammatory, anti-oxidant and anti-microbial derived from pyrimido[4,5-b]quinolines” (2009).

Experiment [1] concerns Rattus norvegicus. Put plainly: Antiinflammatory activity in Sprague-Dawley rat assessed as inhibition of carrageenan-induced paw edema at 10 mg/kg, po after 1 hr. The format is functional. In a few lines:
(§1)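 Adult female Sprague-Dawley rats, 150–180 g, were used (n = 6 per group). Paw volume increase after carrageenan was read at 1, 2, 3 and 4 h. % edema inhibition was calculated against untreated controls. The reference drug was given orally at 10 mg/kg as an aqueous suspension.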
(The carrageenan paw model is a standard test of acute inflammation.)

Experiment [2] is filed under the species Rattus norvegicus. The experiment is described as follows: animal or person. Particulars: Sprague-Dawley, po, 2 h, read-out: INH.
In experiment [3] the test system is Rattus norvegicus. The experiment is described as follows: Antiinflammatory activity in Sprague-Dawley rat assessed as inhibition of carrageenan-induced paw edema at 10 mg/kg, po after 3 hrs. The format is functional. The gist of the method:
as §1

Experiment [4] has as its system Rattus norvegicus. The experiment is described as follows: Antiinflammatory activity in Sprague-Dawley rat assessed as inhibition of carrageenan-induced paw edema at 10 mg/kg, po after 4 hrs. The class given is functional. The gist of the method: as §1
The subject of a further experiment is Escherichia coli. The experiment is described as follows: Antibacterial activity against Escherichia coli ATCC 23566 at 100 ug/disk after 24 to 48 hrs by agar disk diffusion method. The format is functional. Particulars: read-out: DIZ. The gist of the method:
(§2)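 Agar disc diffusion used sterile 5 mm filter-paper discs loaded with 100 µg per disc, with DMSO as solvent. Plates were incubated 24–28 h at 37 °C and inhibition zone diameters measured: 6–10 mm slight, 11–15 mm moderate, >15 mm high. For MIC, discs carried varying amounts, and MIC was the lowest amount giving no visible growth.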
For orientation: Agar diffusion results depend on both activity and mobility in agar.

The next experiment relates to Pseudomonas aeruginosa. The experiment is described as follows: Antibacterial activity against Pseudomonas aeruginosa ATCC 10145 at 100 ug/disk after 24 to 48 hrs by agar disk diffusion method. The format is functional. Particulars: read-out: DIZ. In a few lines: as §2
The test system of another experiment is Aspergillus fumigatus. The experiment is described as follows: Antimicrobial activity against Aspergillus fumigatus ATCC 96918 at 100 ug/disk after 5 days by agar disk diffusion method. The class given is functional. Particulars: ATCC 96918, 120 h, read-out: DIZ.
A short description of experiment [5]: Antioxidant activity assessed as inhibition of ABTS-oxidation in 0.1 M phosphate buffer at pH 7. The format is functional. The gist of the method:
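ABTS (60 µM, 2 mL) was mixed with MnO2 (25 mg/mL) in 0.1 M phosphate buffer pH 7, then shaken, centrifuged and filtered. Radical solution A734 was set to about 0.5. MeOH/buffer served as negative control.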

For another experiment, the system named is Staphylococcus aureus. The experiment is described as follows: Antibacterial activity against Staphylococcus aureus ATCC 25923 at 100 ug/disk after 24 to 48 hrs by agar disk diffusion method. The format is functional. Particulars: read-out: DIZ. The gist of the method:
as §2

The species named for experiment [6] is Mus musculus. Put plainly: Analgesic activity in Swiss mouse assessed as reaction time after 60 mins by hot plate test. The format is functional. In a few lines: (§3)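 Swiss mice of both sexes, 25–30 g, were housed at 22 ± 1 °C on a 12 h light/dark cycle with free access to diet and water. Hot-plate testing followed Turner's method.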
For orientation: Thermal pain tests record how soon the animal reacts.

Experiment [7] concerns Rattus norvegicus. The experiment is described as follows: Antiinflammatory activity in Sprague-Dawley rat assessed as inhibition of carrageenan-induced paw edema after 3 hrs. The format is functional. In a few lines: as §1
In experiment [8] the test system is Rattus norvegicus. Put plainly: Antiinflammatory activity in Sprague-Dawley rat assessed as inhibition of carrageenan-induced paw edema after 4 hrs. The class given is functional. The gist of the method: as §1
The next experiment has as its system Nucleic Acid. Put plainly: Inhibition of bleomycin-induced DNA damage assessed as absorbance at 532 nm after 1 hr at 37 degC. The class given is nucleic-acid assay. The gist of the method: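 The 0.5 mL reaction contained calf thymus DNA (0.5 mg/mL), bleomycin sulfate (0.05 mg/mL), MgCl2 (5 mM), FeCl3 (50 µM) and compound at varying concentrations. After 1 h at 37 °C, the reaction was stopped with EDTA. TBA (1%) and HCl (25%) were added, followed by 10 min at 80 °C. After centrifugation, DNA damage was read as A532.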

For experiment [9], the species on record is Mus musculus. Put plainly: Analgesic activity in Swiss mouse assessed as reaction time after 90 mins by hot plate test. The format is functional. In a few lines: as §3
For experiment [10], the species on record is Mus musculus. The experiment is described as follows: Analgesic activity in Swiss mouse assessed as reaction time after 30 mins by hot plate test. The format is functional. In a few lines: as §3
In experiment [11] the test system is Rattus norvegicus. Put plainly: Antiinflammatory activity in Sprague-Dawley rat assessed as inhibition of carrageenan-induced paw edema after 1 hr. The format is functional. The gist of the method:
as §1

Experiment [12] in a line: Antioxidant activity in Sprague-Dawley rat erythrocytes assessed as ABTS-induced hemolysis after 1 hr. The format is functional, Erythrocyte. Set-up: concentration or dose not given beside the values.
Experiment [13] deals with Rattus norvegicus. The experiment is described as follows: Antiinflammatory activity in Sprague-Dawley rat assessed as inhibition of carrageenan-induced paw edema after 2 hrs. The format is functional. The gist of the method: as §1
Another experiment deals with Candida albicans. Put plainly: Antimicrobial activity against Candida albicans ATCC 14053 at 100 ug/disk after 5 days by agar disk diffusion method. The class given is functional. Particulars: ATCC 14053, 120 h, read-out: DIZ.

Structures are written as SMILES.

`COc1ccc2c(c1)c(CC(=O)O)c(C)n2C(=O)c1ccc(Cl)cc1` [INDOMETHACIN]: the inhibition in vivo at 10 mg/kg in the experiment on Rattus norvegicus [1] is 50%; in the experiment filed under Rattus norvegicus [2] it was 58%; with Rattus norvegicus [3], 65.2%; in the experiment with Rattus norvegicus [4], 57.8%.

One may read the inhibition as how much of the control response was suppressed. `O=c1c2c(-c3ccc(Cl)cc3)c3c(nc2nc2[nH]nc([C@H](O)[C@H](O)[C@H](O)CO)n12)/C(=C/c1ccc(Cl)cc1)CCC3`: the zone of inhibition at 100 µg/disc in the experiment with Escherichia coli came to 18 mm; in the experiment on Pseudomonas aeruginosa, 18 mm; in the experiment on Aspergillus fumigatus, 13 mm; with Staphylococcus aureus, 22 mm; in the experiment on Candida albicans, 13 mm. For the same compound, the inhibition in [5] amounted to 68.8%. In addition, the Activity in the experiment listed under Mus musculus [6] is recorded as 5.35 s; in the experiment listed under Mus musculus [9] it was 6.667 s; in the experiment listed under Mus musculus [10], 3.55 s; in experiment [12], 3.42%. The “inhibition (INH)” value is listed as 39.06% with Rattus norvegicus [7], 39.81% with Rattus norvegicus [8], 46.88% with Rattus norvegicus [11] and 40.58% in the experiment with Rattus norvegicus [13]. Besides, in the experiment with Nucleic Acid, the deltaA turned out to be 0.045.
